Results taken from ChEMBL document CHEMBL1139436, “Quantitative structure-activity relationship of sesquiterpene lactones as inhibitors of the transcription factor NF-kappaB” (J Med Chem, 2004).

Each compound was assayed against T1, Nuclear factor NF-kappa-B complex (Homo sapiens) (UniProt Q00653+P19838+Q04206) (assay: (§1) Concentration required for complete inhibition of Nuclear factor kappa B DNA binding).
T1 sequence (P19838 whole entry, looked up): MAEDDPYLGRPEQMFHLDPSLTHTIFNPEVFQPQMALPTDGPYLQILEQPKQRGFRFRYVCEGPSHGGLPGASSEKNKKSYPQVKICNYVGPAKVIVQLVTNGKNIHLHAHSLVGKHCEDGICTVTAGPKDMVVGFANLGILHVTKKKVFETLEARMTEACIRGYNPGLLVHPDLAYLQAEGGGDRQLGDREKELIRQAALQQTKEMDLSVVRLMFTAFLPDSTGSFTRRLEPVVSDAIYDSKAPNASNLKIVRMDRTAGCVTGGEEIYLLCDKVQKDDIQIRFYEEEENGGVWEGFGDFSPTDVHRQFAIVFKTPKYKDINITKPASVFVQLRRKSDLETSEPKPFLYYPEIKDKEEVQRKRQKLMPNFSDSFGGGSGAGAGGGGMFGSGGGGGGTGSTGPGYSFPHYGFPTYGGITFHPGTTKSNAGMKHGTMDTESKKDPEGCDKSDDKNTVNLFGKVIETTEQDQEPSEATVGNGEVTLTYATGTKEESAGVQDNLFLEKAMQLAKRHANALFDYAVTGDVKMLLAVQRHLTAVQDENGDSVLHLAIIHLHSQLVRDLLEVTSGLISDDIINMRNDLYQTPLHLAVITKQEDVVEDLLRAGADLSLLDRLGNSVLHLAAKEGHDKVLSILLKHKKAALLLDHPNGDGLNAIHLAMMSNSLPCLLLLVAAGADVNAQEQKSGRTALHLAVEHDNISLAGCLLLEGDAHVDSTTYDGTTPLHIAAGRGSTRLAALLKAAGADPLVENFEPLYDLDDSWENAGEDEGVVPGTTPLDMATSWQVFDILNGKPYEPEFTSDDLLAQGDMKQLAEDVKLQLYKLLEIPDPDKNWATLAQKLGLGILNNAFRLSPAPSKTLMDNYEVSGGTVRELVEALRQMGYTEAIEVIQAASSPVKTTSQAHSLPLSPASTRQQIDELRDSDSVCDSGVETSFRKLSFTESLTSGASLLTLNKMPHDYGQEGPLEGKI
T1 sequence (Q00653 whole entry, looked up): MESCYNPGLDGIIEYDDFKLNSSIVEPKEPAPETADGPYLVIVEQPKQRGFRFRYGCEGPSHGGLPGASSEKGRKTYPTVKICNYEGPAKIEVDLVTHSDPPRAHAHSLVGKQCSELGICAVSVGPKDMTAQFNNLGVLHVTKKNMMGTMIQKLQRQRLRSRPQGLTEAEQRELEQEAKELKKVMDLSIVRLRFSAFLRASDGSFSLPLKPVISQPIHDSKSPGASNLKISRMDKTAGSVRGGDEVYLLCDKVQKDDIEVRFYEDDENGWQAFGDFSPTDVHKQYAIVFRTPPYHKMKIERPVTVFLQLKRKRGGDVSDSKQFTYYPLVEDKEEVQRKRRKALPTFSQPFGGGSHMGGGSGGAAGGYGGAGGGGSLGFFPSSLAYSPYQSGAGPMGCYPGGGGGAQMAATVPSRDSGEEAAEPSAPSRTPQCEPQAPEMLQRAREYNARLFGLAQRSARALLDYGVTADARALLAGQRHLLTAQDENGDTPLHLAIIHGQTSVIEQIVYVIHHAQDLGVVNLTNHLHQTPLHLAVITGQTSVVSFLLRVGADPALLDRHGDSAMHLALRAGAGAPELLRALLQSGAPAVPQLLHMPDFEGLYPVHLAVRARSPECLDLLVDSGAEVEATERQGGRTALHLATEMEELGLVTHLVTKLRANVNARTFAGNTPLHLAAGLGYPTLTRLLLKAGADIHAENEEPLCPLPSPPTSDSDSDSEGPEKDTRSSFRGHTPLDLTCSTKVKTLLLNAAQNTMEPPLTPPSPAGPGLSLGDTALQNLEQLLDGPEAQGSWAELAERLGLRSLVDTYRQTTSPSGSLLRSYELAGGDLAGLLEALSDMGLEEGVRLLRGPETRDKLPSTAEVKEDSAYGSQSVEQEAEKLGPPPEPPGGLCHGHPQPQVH
T1 sequence (Q04206 whole entry, looked up): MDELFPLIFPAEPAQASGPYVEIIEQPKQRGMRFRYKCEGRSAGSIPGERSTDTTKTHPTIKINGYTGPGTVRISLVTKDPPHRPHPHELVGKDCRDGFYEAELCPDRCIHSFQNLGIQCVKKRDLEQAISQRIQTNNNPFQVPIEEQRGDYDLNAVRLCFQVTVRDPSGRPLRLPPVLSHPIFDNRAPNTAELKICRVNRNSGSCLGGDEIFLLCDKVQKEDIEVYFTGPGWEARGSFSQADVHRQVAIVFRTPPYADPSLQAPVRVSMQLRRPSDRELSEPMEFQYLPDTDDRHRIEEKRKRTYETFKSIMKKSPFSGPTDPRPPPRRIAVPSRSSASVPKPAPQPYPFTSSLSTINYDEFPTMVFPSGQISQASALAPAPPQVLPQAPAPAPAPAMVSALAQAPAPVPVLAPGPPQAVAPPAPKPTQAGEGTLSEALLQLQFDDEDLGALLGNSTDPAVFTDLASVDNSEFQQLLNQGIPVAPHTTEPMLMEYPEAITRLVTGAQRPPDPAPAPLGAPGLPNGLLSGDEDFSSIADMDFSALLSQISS
Type: protein-complex assay
Set-up: unit not given here
How it was run: (§2)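 Jurkat T cells (RPMI 1640, 10% FCS, penicillin/streptomycin) pretreated 1 h with sesquiterpene lactone, first at 10, 20, 50, 100 μM, then 1–5 μM or 200–300 μM as needed. Stimulated 1 h with 200 U/mL TNF-α. Total extracts (Totex high-salt buffer) analysed by EMSA with ³²P-labeled NF-κB oligonucleotide, 25 min at room temperature. IC100 is the lowest tested level fully blocking binding; intermediate values assigned the higher level. Each experiment reproduced at least once.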
In the case of `C=C1C(=O)O[C@H]2C/C(CO)=C\CC/C(COC(=O)C(C)CO)=C\C[C@H]12` (stereo partly specified), the pIC100 is reported as -2. In the case of `C=C1C(=O)O[C@H]2[C@H]1[C@@H](OC(=O)/C(C)=C/C)C/C(C)=C\[C@@]1(OC)C=C(C)[C@@H]2O1`, the pIC100 is reported as -1. `C=C1C(=O)O[C@@H]2C[C@H](C)C3=C(C[C@H]12)[C@@H](C)CC3=O` gave a pIC100 of -1.3. Compound `C=C(C)C(=O)O[C@H]1/C(C=O)=C\CC/C(C)=C\[C@H]2OC(=O)C(=C)[C@@H]2[C@@H]1O` has a pIC100 of -0.69.

The compounds below were run against T1, Nuclear factor NF-kappa-B complex (Homo sapiens) (assay: as §1).
Type: protein-complex assay
How it was run: as §2
`C=C1C(=O)O[C@H]2C/C(CO)=C\CC/C(COC(=O)C(C)CO)=C\C[C@H]12` (stereo partly specified) showed an IC100 of 100 µM. In the case of `C=C1C(=O)O[C@H]2[C@H]1[C@@H](OC(=O)/C(C)=C/C)C/C(C)=C\[C@@]1(OC)C=C(C)[C@@H]2O1`, the IC100 is reported as 10 µM. With `C=C1C(=O)O[C@@H]2C[C@H](C)C3=C(C[C@H]12)[C@@H](C)CC3=O` the IC100 was 20 µM. `C=C(C)C(=O)O[C@H]1/C(C=O)=C\CC/C(C)=C\[C@H]2OC(=O)C(=C)[C@@H]2[C@@H]1O` gave an IC100 of 5 µM. `C=C1C(=O)O[C@]23C[C@H]1CCC(CO)=C2C(=O)C=C3C` gave an IC100 of 50 µM. Work on `C=C1[C@H](O)C[C@@H](O)[C@]2(C)CC[C@H]3C(=C)C(=O)O[C@@H]3[C@@H]12` yielded an IC100 of 200 µM. `C=C1C(=O)O[C@@H]2C[C@@]3(C)[C@H](O)CC[C@@](O)(COC(=O)C(C)C)[C@@H]3C[C@H]12` was tested, and the IC100 was 200 µM. For `C=C1C(=O)OC2[C@H]3O[C@]3(C)CC/C=C(/C)CC[C@@H]12` (stereo partly specified), the IC100 was 20 µM. `C=C1[C@H](O)C[C@H](O)[C@]2(C)CC[C@H]3C(=C)C(=O)O[C@@H]3[C@@H]12` gave an IC100 of 100 µM. `C=C1C(=O)O[C@@H]2C[C@H](C)[C@@H]3CC(=O)C(C)=C3C[C@H]12` gave an IC100 of 50 µM. Work on `C=C1C(=O)O[C@@H]2[C@H]3C(C)=CC[C@@H](O)[C@]3(C)CC[C@@H]12` yielded an IC100 of 100 µM. For `C=C1C(=O)O[C@@H]2C[C@@]3(C)[C@H](OC(C)=O)CC[C@](O)(COC(=O)C(C)C)[C@@H]3C[C@H]12`, the IC100 was 100 µM. In the case of `CC(=O)O[C@H]1[C@@H]2[C@H](C)C(=O)O[C@@H]2C[C@@H](C)[C@@H]2C=CC(=O)[C@]21C`, the IC100 is reported as 200 µM. `C=C1C(=O)O[C@@H]2[C@@H]3[C@@](C)(CC[C@@H]12)[C@@H](O)C[C@H]1O[C@@]31C` gave an IC100 of 200 µM. With `C=C1C(=O)O[C@@H]2/C=C(/C)CC/C=C(/C)CC[C@@H]12` the IC100 was 50 µM. In the case of `C=C1C(=O)O[C@H]2[C@H]1[C@H](OC(=O)[C@@]1(C)O[C@H]1C)[C@@H](OC(C)=O)/C(C(=O)OC)=C\CC[C@@]1(C)O[C@@H]21`, the IC100 is reported as 10 µM. With `C[C@@H]1C[C@H]2OC(=O)[C@@H](C)[C@H]2[C@H](O)[C@]2(C)C(=O)C=C[C@@H]12` the IC100 was 200 µM. `C=C1C(=O)O[C@@H]2C[C@@]3(C)CC(=O)C(OC(C)=O)=C(C)C3C[C@H]12` (stereo partly specified) showed an IC100 of 100 µM. For `C=C1C(=O)O[C@@H]2[C@H]3C(C)=CC(=O)C3=C(C)CC[C@@H]12`, the IC100 was 50 µM. Work on `C=C1C(=O)O[C@@H]2C[C@@H](C)[C@@H]3C=CC(=O)[C@@]3(C)[C@@H](O)[C@H]12` yielded an IC100 of 10 µM. With `C=C(C)C(=O)O[C@H]1[C@@H]2[C@H](C)C(=O)O[C@@H]2C[C@@H](C)[C@@H]2C=CC(=O)[C@]21C` the IC100 was 100 µM. Compound `C=C1C(=O)OC2C[C@@H](C)[C@@H]3C=CC(=O)[C@@]3(C)[C@H](O)[C@H]12` (single isomer, unassigned) has an IC100 of 20 µM. In the case of `C/C=C(\C)C(=O)O[C@H]1[C@@H]2[C@H](C)C(=O)O[C@@H]2C[C@@H](C)[C@@H]2C=CC(=O)[C@]21C`, the IC100 is reported as 100 µM. `C=C1[C@@H]2[C@H]3OC(=O)C(=C)[C@@H]3CCC(=C)[C@@H]2C[C@@H]1OC(C)=O` showed an IC100 of 100 µM. For `C=C1C(=O)O[C@@H]2C[C@@H](C)[C@@H]3C=CC(=O)[C@@]3(C)[C@@H](OC(=O)C(C)C)[C@H]12`, the IC100 was 20 µM. For `C=C1C(=O)O[C@@H]2[C@H]3C(C)=CC[C@H](O)[C@]3(C)CC[C@@H]12`, the IC100 was 300 µM. With `C=C1C(=O)O[C@@H]2C[C@@H](C)[C@@H]3[C@@H](OC(C)=O)C[C@@H](O)[C@@]3(C)C[C@H]12` the IC100 was 200 µM. Work on `C=C1C(=O)O[C@@H]2C[C@@]3(C)[C@H](O)CC[C@](O)(COC(=O)C(C)C)[C@@H]3C[C@H]12` yielded an IC100 of 200 µM. With `C=C1C(=O)O[C@@H]2C[C@@H](C)[C@@H]3CCC(=O)[C@@]3(C)C[C@H]12` the IC100 was 50 µM. `C=C1C(=O)O[C@H]2CC(=C)[C@H](O)CC/C(C)=C/[C@@H](O)[C@H]12` showed an IC100 of 50 µM. Compound `C=C1C(=O)O[C@]23C[C@H]1CCC(COC(C)=O)=C2C(=O)C=C3C` has an IC100 of 100 µM. In the case of `C=C1C(=O)O[C@@H]2C[C@@]3(C)[C@H](O)CC=C(COC(=O)C(C)C)[C@@H]3C[C@H]12`, the IC100 is reported as 50 µM.
